Reference: ChEMBL document CHEMBL4184297, “Discovery and validation of 2-styryl substituted benzoxazin-4-ones as a novel scaffold for rhomboid protease inhibitors” (Bioorg Med Chem Lett, 2018)
Positions count from the first letter of the chain named. Calls of active or inactive are those of the source. The rule behind the calls is not given here.

Legend:
Escherichia coli [1] = test: Inhibition of recombinant Escherichia coli N-terminal His-tagged rhomboid protease GlpG expressed in Escherichia coli C43(DE3) cells at 250 uM using gurken as substrate preincubated for 30 mins followed by substrate addition measured after 90 mins by SDS-PAGE analysis
Escherichia coli [2] = test: (§1) Reversible inhibition of recombinant Escherichia coli N-terminal His-tagged rhomboid protease GlpG expressed in Escherichia coli C43(DE3) cells assessed as recovery of enzyme activity at 1 uM using KSp76 as substrate preincubated for 1 hr followed by substrate addition measured over 120 mins by rapid dilution based fluorescence assay
Procedure, shortened: (§2)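 Rapid-dilution recovery. Inhibitor preincubated 1 h with 0.4 µM GlpG in 20 mM HEPES-NaOH pH 7.4, 150 mM NaCl, 0.05% DDM, then diluted 100-fold into buffer with 10 µM KSp76. Fluorescence (ex 553/em 583) monitored continuously for 120 min.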

[3] = Inhibition of recombinant Escherichia coli N-terminal His-tagged rhomboid protease GlpG expressed in Escherichia coli C43(DE3) cells using KSp53 as substrate incubated for 1 hr followed by substrate addition by fluorescence assay; conditions: in the assay text read “KSp35” for “KSp53”
Procedure, shortened: (§3)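 Started with 10 µM quenched fluorogenic peptide (KSp35 or KSp76). Fluorescence normalized to DMSO and plotted against log concentration; apparent IC50 from nonlinear regression.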

Bos taurus = species on record: Bos taurus; test: Inhibition of bovine pancreas trypsin at 10 uM using Z-Gly-Gly-Argaminomethylcoumarin as substrate preincubated for 30 mins followed by substrate addition measured at 1 min time interval for 5 mins by fluorescence assay
Procedure, shortened: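 Compound or DMSO preincubated with 10 nM bovine pancreatic trypsin in PBS for 30 min at 30°C. Started with Z-Gly-Gly-Arg-AMC (1 mM stock). AMC fluorescence (ex 340/em 440) read every 1 min for 5 min. Initial slope gives velocity; % activity = V inhibitor/V DMSO × 100.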

[4] = target: T1, Neutrophil elastase (Homo sapiens) (UniProt P08246); test: Inhibition of human neutrophil elastase at 10 uM using N-Methoxysuccinyl-Ala-Ala-Pro-Val-p-nitroanilid as substrate preincubated for 20 mins followed by substrate addition measured at 1 min time interval for 5 mins by fluorescence assay
T1 sequence (whole entry): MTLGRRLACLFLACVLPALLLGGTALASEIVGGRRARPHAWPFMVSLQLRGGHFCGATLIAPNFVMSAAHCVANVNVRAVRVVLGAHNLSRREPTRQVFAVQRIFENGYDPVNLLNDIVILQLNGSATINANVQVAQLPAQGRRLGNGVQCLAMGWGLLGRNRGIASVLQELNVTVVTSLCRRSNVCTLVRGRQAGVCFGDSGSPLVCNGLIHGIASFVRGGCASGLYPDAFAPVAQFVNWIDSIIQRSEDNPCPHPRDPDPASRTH

[5] = target: T2, Cathepsin G (Homo sapiens) (UniProt P08311); test: Inhibition of human neutrophil cathepsin G at 10 uM using N-Succinyl-Ala-Ala-Pro-Phe-p-nitroanilide as substrate preincubated for 30 mins followed by substrate addition measured at 1 min time interval for 5 mins by fluorescence assay; conditions: in the assay text read “absorbance assay” for “fluorescence assay”
T2 sequence (whole entry): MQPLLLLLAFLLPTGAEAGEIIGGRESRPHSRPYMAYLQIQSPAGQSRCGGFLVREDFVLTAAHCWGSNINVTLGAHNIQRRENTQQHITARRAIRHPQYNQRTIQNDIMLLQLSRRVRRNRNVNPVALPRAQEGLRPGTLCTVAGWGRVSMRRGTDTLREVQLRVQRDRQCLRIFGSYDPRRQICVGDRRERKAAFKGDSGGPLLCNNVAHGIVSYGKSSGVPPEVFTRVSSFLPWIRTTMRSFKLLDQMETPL
Procedure, shortened: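 Compound or DMSO preincubated with 200 nM human neutrophil cathepsin G for 30 min at 37°C in 100 mM HEPES, 500 mM NaCl, pH 7.4. Started with Suc-AAPF-pNA (2 mM stock). Absorbance at 410 nm read every 1 min for 5 min. Initial slope gives velocity; % activity relative to DMSO.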

Escherichia coli [6] = test: as §1, with “at 10” for “at 1”; procedure, shortened: as §2
Chymotrypsinogen A = Chymotrypsinogen A (Bos taurus, UniProt P00766); test: Inhibition of bovine pancreas alpha-chymotrypsin using KSp21 as substrate preincubated for 30 mins followed by substrate addition measured after 50 to 60 mins by fluorescence assay
[7] = Inhibition of recombinant Escherichia coli N-terminal His-tagged rhomboid protease GlpG expressed in Escherichia coli C43(DE3) cells using KSp76 as substrate incubated for 1 hr followed by substrate addition by fluorescence assay; procedure, shortened: as §3
[8] = target: Chymotrypsinogen A (Bos taurus) (UniProt P00766); test: Inhibition of bovine alpha-chymotrypsin at 250 uM using N-Succinyl-Ala-AlaPro-Phe-p-nitroanilide as substrate incubated for 30 mins followed by substrate addition measured over 5 mins by spectroscopic method
Escherichia coli [9] = test: Binding affinity to wild type recombinant Escherichia coli rhomboid protease GlpG expressed in Escherichia coli C43(DE3) cells by electrospray mass spectrometric analysis
Procedure, shortened: (§4)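 GlpG (wild type or rhomboid mutants) expressed in E. coli C43(DE3) and purified, then reacted in vitro with compound or vehicle. Covalent adduct detected by electrospray mass spectrometry as an added peak with the expected mass shift over free enzyme. Two independent experiments.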

[10] = test system: T3, Rhomboid protease GlpG (Escherichia coli (strain K12)), P09391 [S201T]; test: Binding affinity to recombinant Escherichia coli rhomboid protease GlpG S201T mutant expressed in Escherichia coli C43(DE3) cells by electrospray mass spectrometric analysis; procedure, shortened: as §4
T3 sequence (whole entry): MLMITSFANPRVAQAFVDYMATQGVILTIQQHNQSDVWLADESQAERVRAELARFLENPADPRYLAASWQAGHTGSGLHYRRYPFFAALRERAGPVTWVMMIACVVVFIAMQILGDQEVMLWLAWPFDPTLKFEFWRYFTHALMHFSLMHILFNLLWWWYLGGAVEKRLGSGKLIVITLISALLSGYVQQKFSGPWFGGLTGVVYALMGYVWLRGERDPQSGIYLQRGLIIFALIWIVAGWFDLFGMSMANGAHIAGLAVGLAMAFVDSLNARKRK

[11] = test system: T4, Rhomboid protease GlpG (Escherichia coli (strain K12)), P09391 [H254A]; test: Binding affinity to recombinant Escherichia coli rhomboid protease GlpG H254A mutant expressed in Escherichia coli C43(DE3) cells by electrospray mass spectrometric analysis; procedure, shortened: as §4
T4 sequence (whole entry): T3 sequence (whole entry) with T201S, H254A

[12] = target: T5, Rhomboid protease GlpG (Escherichia coli (strain K12)) (UniProt P09391); test: Binding affinity to recombinant Escherichia coli rhomboid protease GlpG His150 mutant expressed in Escherichia coli C43(DE3) cells by electrospray mass spectrometric analysis; procedure, shortened: as §4
T5 sequence (whole entry): T3 sequence (whole entry) with T201S

Escherichia coli [13] = test: as §1, with “at 50” for “at 1”; procedure, shortened: as §2

SMILES: O=c1oc(-c2ccccc2F)nc2ccccc12
- inhibition (Escherichia coli [1]): inactive

SMILES: O=c1oc(/C=C/c2ccc(F)c(F)c2)nc2ccccc12
- inhibition (Escherichia coli [1]): inactive

SMILES: O=C1CC(c2ccccc2)N1C(=O)Oc1ccccc1 (configuration not stated)
- inhibition (Escherichia coli [2]): Active

SMILES: COc1ccc(/C=C/c2nc3ccccc3c(=O)o2)cc1
- inhibition (Escherichia coli [1]): Active
- IC50 [3]: 48 µM
- inhibition (Bos taurus): inactive
- inhibition [4]: inactive
- inhibition [5]: inactive

SMILES: O=c1oc(-c2ccccc2)nc2ccccc12
- inhibition (Escherichia coli [1]): inactive

SMILES: CCC(=O)Oc1c(/C=C/c2nc3ccccc3c(=O)o2)cccc1OC
- inhibition (Escherichia coli [1]): inactive

SMILES: O=c1oc(-c2ccco2)nc2ccccc12
- inhibition (Escherichia coli [1]): inactive

SMILES: COc1oc(=O)c2cc(N)ccc2c1Cl
- inhibition (Escherichia coli [6]): inactive

SMILES: COc1ccc(-c2nc3ccccc3c(=O)o2)cc1
- inhibition (Escherichia coli [1]): inactive

SMILES: O=c1oc(Cl)c(Cl)c2ccccc12
- inhibition (Bos taurus): Active
- inhibition [4]: Active
- IC50 (Chymotrypsinogen A): 3.5 µM

SMILES: O=c1oc(/C=C/c2ccccc2Cl)nc2ccccc12
- inhibition (Escherichia coli [1]): Active
- IC50 [7]: 4.4 µM
- inhibition [8]: inactive
- inhibition (Bos taurus): inactive
- inhibition [4]: inactive
- inhibition [5]: Active
- Activity (Escherichia coli [9]): Active
- Activity [10]: inactive
- Activity [11]: inactive
- Activity [12]: Active
- inhibition (Escherichia coli [13]): Active

SMILES: O=c1oc(/C=C/c2ccccc2)nc2ccccc12
- inhibition (Escherichia coli [1]): Active
- IC50 [3]: 3.7 µM
- inhibition [8]: inactive
- inhibition (Bos taurus): inactive
- inhibition [4]: inactive
- inhibition [5]: Active
- Activity (Escherichia coli [9]): Active

SMILES: O=c1oc(-c2cccc(F)c2)nc2ccccc12
- inhibition (Escherichia coli [1]): inactive

SMILES: O=c1oc(-c2cccc(Br)c2)nc2ccccc12
- inhibition (Escherichia coli [1]): inactive

SMILES: O=c1oc(-c2ccc(F)cc2)nc2ccccc12
- inhibition (Escherichia coli [1]): inactive
